A selection: hits, their analogues and other compounds. The true share with any hit is near 2.8%.
MC4R barr agon = MC4R agonists recruiting beta-arrestin, primary screen, cell-based, luminescence, agonist arm of biased-ligand search; hit rate 0.98% among 360,000; U2OS MC4R beta-arrestin complementation; percent of melanotan II response, DMSO zero; activation, % at 8.9 µM;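 active = activation above a per-plate cutoff, the mean activation of sample wells on that plate plus 3 SD, cut at about 8% in these data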
MC4R antagonist = MC4R antagonists of cAMP signaling, primary screen, cell-based, TR-FRET, antagonist arm of biased-ligand search; MC4R-expressing cells, MTII-stimulated cAMP, LANCE TR-FRET; Melanocortin receptor 4 (Homo sapiens), P32245; inhibition, % at 6.5 µM; AID 540295, 2011; hit rate 0.48% among 360,000;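 active = inhibition above its plate's cutoff, the mean of tested wells on that plate plus 3 SD, cut at about 29% in these data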
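Assay system: human MC4R-expressing U2OS cells; reagent: Melanotan II stimulation of cells; dosing: 6.5 µM single dose; timing: compound 30 min, challenge 1 h, detection 1 h; signal: TR-FRET cAMP assay; replicates: one well per compound, no replicates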
EBI2 block = EBI2 receptor antagonists, beta-arrestin recruitment, primary screen, cell-based, luminescence, 7a,25-OHC stimulation, uHTS. G-protein coupled receptor 183 (Homo sapiens), P32249. 7a,25-OHC stimulated. inhibition, % at 5 µM. hit rate 0.81% among 360,000; in the data active = inhibition above about 38%;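 note: enzyme fragment complementation signal reports receptor beta-arrestin coupling in cells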
HTR2A ag = mouse Htr2a agonists via beta-arrestin recruitment, primary screen, cell-based, luminescence; hit rate 0.66% among 360,000; 5-hydroxytryptamine receptor 2A (Mus musculus), P35363; activation, % at 7.6 µM; CHO-K1 mHTR2A beta-arrestin complementation; percent of 30 µM serotonin response;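 active = activation above a run cutoff, the mean activation of all tested compounds plus 3 SD, cut at about 14% in these data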
MC4R barr conf = MC4R beta-arrestin agonists, retest, confirmation, cell-based, luminescence, U2OS | shares compounds with MC4R barr agon | U2OS MC4R beta-arrestin recruitment; scaled DMSO 0%, Melanotan II 100% | activation, % at 8.9 µM | hit rate 31% among 2,400;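 active = mean activation across replicates above the hit cutoff set in the earlier primary screen, cut at about 8% in these data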
MOR DOR agonist = agonists of MOR-DOR heterodimerization, counter-screen for MC4R biased agonist project, cell-based, luminescence. shares compounds with MC4R barr agon. U2OS PathHunter beta-arrestin, beta-gal luminescence; percent of deltorphin B response, DMSO zero. activation, % at 9.2 µM. hit rate 5.8% among 2,400. AID 602194, 2012;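 active = mean activation across replicates exceeds the hit threshold derived in the earlier primary screen, cut at about 18% in these data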
Target sequence (P35372 whole entry, looked up): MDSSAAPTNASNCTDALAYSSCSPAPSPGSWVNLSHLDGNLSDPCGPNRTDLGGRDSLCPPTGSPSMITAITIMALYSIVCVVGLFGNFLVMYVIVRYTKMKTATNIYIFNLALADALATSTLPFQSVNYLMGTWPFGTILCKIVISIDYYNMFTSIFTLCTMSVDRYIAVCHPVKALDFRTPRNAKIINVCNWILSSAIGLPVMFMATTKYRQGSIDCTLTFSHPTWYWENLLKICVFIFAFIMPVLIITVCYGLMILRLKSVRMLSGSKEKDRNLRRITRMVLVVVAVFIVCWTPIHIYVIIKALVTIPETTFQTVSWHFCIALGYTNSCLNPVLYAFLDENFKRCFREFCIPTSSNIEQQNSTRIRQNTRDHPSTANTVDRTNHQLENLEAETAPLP
Target sequence (P41143 whole entry, looked up): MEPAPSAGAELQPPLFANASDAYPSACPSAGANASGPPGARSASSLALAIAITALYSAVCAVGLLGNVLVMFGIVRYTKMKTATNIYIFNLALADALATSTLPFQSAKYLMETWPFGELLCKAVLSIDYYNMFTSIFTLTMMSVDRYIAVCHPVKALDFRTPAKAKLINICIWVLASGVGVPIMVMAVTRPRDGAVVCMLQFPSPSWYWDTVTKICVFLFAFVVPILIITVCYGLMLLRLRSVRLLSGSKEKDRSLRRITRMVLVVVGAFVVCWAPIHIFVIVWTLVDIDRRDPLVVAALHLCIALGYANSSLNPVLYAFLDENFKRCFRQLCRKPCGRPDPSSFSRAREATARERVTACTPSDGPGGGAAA
Hits are given with their value.

Results for CCCn1c(SCC(=O)N(C)C2CCCCC2)n[nH]c1=O ?
MC4R barr agon: inactive; MC4R antagonist: inactive; EBI2 block: inactive; HTR2A ag: inactive

How did COc1ccc(-c2cc(NC=O)c3ncc(-c4cccc(C(F)(F)F)c4)n3c2)cc1OC do in these assays?
MC4R barr agon: 36; MC4R antagonist: inactive; EBI2 block: inactive; HTR2A ag: inactive; MC4R barr conf: 27; MOR DOR agonist: inactive

How did C/C(=N\Nc1ccc(C#N)cc1[N+](=O)[O-])c1ccc(O)cc1 do in these assays?
MC4R barr agon: 10; MC4R antagonist: inactive; EBI2 block: inactive; HTR2A ag: inactive; MC4R barr conf: inactive; MOR DOR agonist: inactive

Results for COc1cc(CCCN2C(N)=NC[C@@H]2Cc2ccc(O)cc2)cc(OC)c1OC ?
MC4R barr agon: inactive; MC4R antagonist: inactive; EBI2 block: inactive; HTR2A ag: inactive

How did O=C(Nc1ccc(N2CCCC2)cc1)c1ccc(Br)cc1 do in these assays?
MC4R barr agon: 18; MC4R antagonist: inactive; EBI2 block: inactive; HTR2A ag: inactive; MC4R barr conf: inactive; MOR DOR agonist: inactive

How did O=C(Nc1ccc(C(=O)OC[C@@H]2CCCN3CCCC[C@H]23)cc1)c1cccc(Br)c1 do in these assays?
MC4R barr agon: 12; MC4R antagonist: inactive; EBI2 block: inactive; HTR2A ag: inactive; MC4R barr conf: inactive; MOR DOR agonist: inactive

Results for O=S(=O)(c1cccc(C(F)(F)F)c1)N1CCN(CC(O)COCc2ccccc2)CC1 (stereo not given) ?
MC4R barr agon: inactive; MC4R antagonist: inactive; EBI2 block: inactive; HTR2A ag: inactive

What do the screens show for `COc1ccc(-c2nc(CS(=O)CC(=O)NCCCN3CCCC(C)C3)c(C)o2)cc1OC` (stereo not given)?
MC4R barr agon: inactive; MC4R antagonist: inactive; EBI2 block: inactive; HTR2A ag: inactive

Results for COc1cccc(C(=O)NCC[N+](C)(C)C)c1 ?
EBI2 block: inactive; HTR2A ag: inactive

What do the screens show for `CN=C1N(C)C[C@@H]2[C@@H]3C(=O)N(C)C(=O)[C@@H]3[C@](Cc3ccccc3)(C(=O)OC)N12`?
MC4R barr agon: inactive; MC4R antagonist: inactive; EBI2 block: inactive; HTR2A ag: inactive

What do the screens show for `O=C(NC(=S)Nc1nc(-c2ccccc2)cs1)c1cccs1`?
MC4R barr agon: 11; MC4R antagonist: inactive; EBI2 block: inactive; HTR2A ag: inactive; MC4R barr conf: inactive; MOR DOR agonist: inactive

What do the screens show for `CC(=O)Nc1cc(-c2ccc(C(=O)N3CCOCC3)cc2)cn2c(-c3cccc(C(C)=O)c3)cnc12`?
MC4R barr agon: inactive; MC4R antagonist: inactive; EBI2 block: inactive; HTR2A ag: inactive

How did CCOC(=O)C1(C)CCCCCN1C(=O)c1ccc(OC)c(C(F)(F)F)c1 (stereo not given) do in these assays?
MC4R barr agon: 10; MC4R antagonist: inactive; EBI2 block: inactive; HTR2A ag: inactive; MC4R barr conf: inactive; MOR DOR agonist: inactive

Results for CN(C)S(=O)(=O)c1ccc2[nH]cc(/C=C/c3nc4ccccc4c(=O)n3-c3ccccc3)c2c1 ?
MC4R barr agon: 12.6; MC4R antagonist: inactive; EBI2 block: inactive; HTR2A ag: inactive; MC4R barr conf: 9.2; MOR DOR agonist: inactive

How did CCc1ccc(C2CC(c3ccc(F)cc3)Nc3nc(N)nn32)cc1 (stereo not given) do in these assays?
MC4R barr agon: 25; MC4R antagonist: inactive; EBI2 block: inactive; HTR2A ag: inactive; MC4R barr conf: 17; MOR DOR agonist: inactive

What do the screens show for `COc1cc2nc(SCc3ccc(C(F)(F)F)cc3)n(Cc3cccs3)c(=N)c2cc1OC`?
MC4R barr agon: 14; MC4R antagonist: inactive; EBI2 block: inactive; HTR2A ag: inactive; MC4R barr conf: inactive; MOR DOR agonist: inactive

What do the screens show for `O=C(Nc1ccc(Cl)cc1Cl)c1cc2ccccc2o1`?
MC4R barr agon: inactive; MC4R antagonist: inactive; EBI2 block: inactive; HTR2A ag: inactive

Screens (PubChem BioAssay)
